# Experimental data reported in ChEMBL document CHEMBL4513216, “Probing the Open Global Health Chemical Diversity Library for Multistage-Active Starting Points for Next-Generation Antimalarials” (ACS Infect Dis, 2020).
# Assay: Toxicity liver stage against HepG2, at 10uM
# Format: cell-based
# Design: test concentration 10 uM, cell line HepG2-A16-CD81EGFP
# Details: human, HepG2-A16-CD81EGFP cells; read-out: INHIBITION
# Summary of the method: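 Uninfected HepG2-A16-CD81EGFP cells, 3 × 10^3 per well, 1536-well, plated on prespotted compound at 10 μM final, parasite-free screening media added to match infected plates; puromycin 10 μM positive, DMSO 0.5% negative; run in parallel with 48 h PbLuc assay at 37 °C, 5% CO2; viability by CellTiter-Glo luminescence, normalized to controls.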
row,SMILES,cytotoxicity at 10 µM
1,O=C1CC2(CCN(C(=O)c3ccccn3)CC2)Oc2c(Cl)cc(Cl)cc21,1.73%
2,NC(=O)Cn1cnc2nc3n(c2c1=O)CCC3,2.96%
3,Cc1nnc(N2C[C@H](C(=O)NCc3ccco3)[C@@H]3CCO[C@@H]3C2)s1,8.5%
4,CC1c2ncc(CNC(=O)C3CC3)n2CCN1Cc1cnn(C)c1 (configuration not stated),-20.2%
5,Cc1nnc(C2Cc3ccccc3CN2Cc2c(C)noc2C)o1 (configuration not stated),-13.7%
6,CCN(Cc1ccc2c(c1)OCCO2)C(=O)NCc1nncn1CC,-4.35%
7,Cc1ccc(C)c(Oc2cc(-n3nc(C)c(C#N)c3N)nc(C)n2)c1,69.5%
8,CC(NC(=O)C1CC1)c1cc(O)nc(-c2cccnc2)n1 (configuration not stated),2.67%
9,O=S1(=O)N=C(SCc2ccc(Cl)cc2)Nc2ccc(F)cc21,27.6%
10,OC1(CNCc2csc(-c3ncccn3)n2)CCCNC1 (configuration not stated),-10.7%
11,CN(C)C(=O)CO[C@H]1CO[C@@]2(CCN(Cc3ccoc3)C2)C1,-111%
12,CCC(C)(C)NC(=O)c1ccc(NC(=O)NCc2cc(C)no2)cc1,0.696%
13,Cn1cnc2c1C(COCc1cccnc1)N(Cc1ccccc1)CC2 (configuration not stated),13.5%
14,Cn1ncc2c1CCCN(C(=O)C1CC1)C2,-8.27%
15,COc1ncc(C(=O)NCc2ccccc2)cn1,-3.99%
16,CCC(Nc1ccc(CCN2CCCCC2)cc1)C(N)=O (configuration not stated),4.47%
17,c1cnc(N2C[C@H]3CCN(Cc4ccncc4)C[C@H]3C2)nc1,-103%
18,O=C(CC1COCCN1)N1CCC(N2CCc3ccccc3C2)CC1 (configuration not stated),-176%
19,O=c1c2sccc2nc2n1CCN(Cc1cccs1)CC2,4.27%
20,CCc1n[nH]c(C2CN(C(=O)Cn3ccccc3=O)CCO2)n1 (configuration not stated),-0.746%
21,Cc1cc2c(=O)n(CCSc3cnn[nH]3)cnc2s1,10.1%
22,CC(C)OCCOCc1cccc(NC(=O)NCc2ccccn2)c1,-2.35%
23,CCSc1cc(C(=O)NCCC(=O)N(C)C)ccn1,-5.41%

row,SMILES,cytotoxicity at 10 µM
1,CN1C(=O)C(c2ccccc2)CC12CCN(CCN)CC2 (configuration not stated),8.67%
2,Fc1cccc(N2CCCC3(CN(Cc4ccccn4)CCO3)C2)c1 (configuration not stated),2.29%
3,CCN(CCNC(=O)C1CCN(C(C)=O)CC1)c1ccccc1C,-6.19%
4,Cc1cc(C(=O)Nc2nc3c(s2)CN(S(=O)(=O)C2CC2)CC3)c(C)o1,22.7%
5,c1ccc2c(N3CCSCC3)cnnc2c1,-4.02%
6,COc1c(CNC2CCc3cc(Cl)ccc32)c(C)nn1C (configuration not stated),5.64%
7,CN(Cc1cc(C2CC2)[nH]n1)C(=O)c1cnn2ccn(C)c12,-3.67%
8,CC(C)(C)c1cc(CN2CCOC(CCc3ccccc3)C2)n[nH]1 (configuration not stated),-5.34%
9,CNC(=O)c1cccc(CCNC2CCSc3ccccc32)c1 (configuration not stated),3.42%
10,CCNc1cc2c(nn1)CCN(C(=O)C1COc3ccccc3O1)C2 (configuration not stated),-6.34%
11,COCCOc1ccc(CNCC2CNc3cc(C)nn3C2)cn1 (configuration not stated),-10.7%
12,CCCC(=O)N1CCC(N2CC[C@@](O)(CCOC)[C@H](C)C2)CC1,-3.58%
13,O=c1c(S(=O)(=O)N2CCCC2)cccn1Cc1c(F)cccc1Cl,0.814%
14,CC(C)CN1CCC(N2CCC(C(=O)N(C)C)CC2)CC1,16.9%
15,Cc1ncc(CC(=O)N2CCC3(CCC(=O)N(C4CC4)C3)CC2)c(=O)[nH]1,-45.1%
16,CC(=O)c1ccc(NC(=O)N[C@H](C(=O)O)C(C)C)cc1,-14.8%
17,Cc1ccccc1C1CCN(CCn2cc(-c3nccn3C)nn2)C1 (configuration not stated),4.96%
18,O=C(NCc1ccc(CN2CCCCC2)cc1)Nc1cccnc1,74.5%
19,COc1cc(CCC(=O)N2CCC(c3cc4ncccc4[nH]3)CC2)on1,3.78%
20,C=Cn1ncc(CN2C[C@@H]3CCCN3C[C@@H]2Cc2ccccc2)c1C,-5.74%
21,Cc1ncsc1C(=O)N(C)Cc1ccsc1,-9.8%
22,CC(C)CN1C(=O)C2(CCN(Cc3ccc(F)cc3)C2)c2ccccc21 (configuration not stated),13%
23,Cc1ccc(-c2nc(CNC(C)Cn3cccn3)cs2)o1 (configuration not stated),-7.82%

row,SMILES,cytotoxicity at 10 µM
1,COCc1cncc2c1CCN(Cc1cccnc1)C2,3.91%
2,Cc1ccc(C(O)CNCCn2cccn2)cc1C (configuration not stated),-6.11%
3,CN(C)C[C@@H]1CN(C2CCN(c3ccccc3Cl)CC2)C[C@@H]1CO,-10.1%
4,Cc1nn(CC(C)C)c(N(C)C)c1CNCc1cccnc1N(C)C,-7.71%
5,O=C(COc1ccc(-n2cccn2)nn1)NC1CCCCC1,-1.03%
6,CCN1CC(CN(C)Cc2nc(-c3cccc(C)c3)oc2C)CC1=O (configuration not stated),-9.8%
7,Cc1ccc(NC(=O)NC(C)c2nc[nH]n2)s1 (configuration not stated),-2.18%
8,CN(C)C(=O)N1CCc2onc(C(=O)Nc3cccnc3)c2C1,4.85%
9,CCCc1nc(NCCCn2cccn2)c2c(n1)c(C)nn2CC,7.88%
10,O=C(O)c1ccnc(-c2ccnc(NCCc3ccc(F)cc3)n2)c1,1.74%
11,COC1(CNC(=O)NCc2ccccc2)CCSC1 (configuration not stated),-2.42%
12,O=C(c1ccco1)N1CCCC(c2cc(C(F)(F)F)n3ncnc3n2)C1 (configuration not stated),-3.55%
13,COc1ccc(-c2nc(CN3CCCC(OC)C3)c(C)o2)c(F)c1 (configuration not stated),-37.8%
14,CS(=O)(=O)N1C[C@@H](Oc2ccccn2)[C@H]2OCCC[C@H]21,7.78%
15,CC(=O)N1[C@@H](C(=O)NCC2CC2)C[C@@H]2CN(Cc3ccco3)C[C@@H]21,4.22%
16,Cc1cccc(OC2CN(C(=O)c3cnn(C)c3)C2)c1,-2.92%
17,CC(=O)c1cnc(NCCc2csc(-c3cnccn3)n2)nc1C,6.09%
18,Cc1ccc(S(=O)(=O)N2C[C@H]3C[C@H](NC(=O)C(C)C)[C@H]3C2)cc1,-4.59%
19,CC(=O)c1ccc(S(=O)(=O)Nc2cnn(C3CCOCC3)c2)cc1,-2.25%
20,COc1ccc(C)cc1-n1cnnc1C1CCCN(C)C1 (configuration not stated),6.43%
21,Cc1nc(C(NC(=O)C2CCCC2)c2ccccc2F)no1 (configuration not stated),-3.79%
22,CCC(C)Nc1ccc2c(c1)C1(CCOCC1)C(=O)N2c1ccccc1 (configuration not stated),8.7%
23,Cc1nn2cccnc2c1C(=O)NCc1ccccc1OC1CCC1,-46.4%

row,SMILES,cytotoxicity at 10 µM
1,COc1ccc(Cl)cc1CCNC(=O)NCc1noc(C)n1,-4.76%
2,Cn1cc(CN2CCOC3(CCCN(C(=O)c4ccco4)C3)C2)cn1 (configuration not stated),-23.9%
3,Cc1ccc(CC(=O)N2CCCCC2c2nc(C)cs2)cn1 (configuration not stated),2.6%
4,O=C(NCC1CC1)C1=NOC2(CCN(S(=O)(=O)c3cccs3)C2)C1 (configuration not stated),0.693%
5,COc1cccc2c1OCC(Cc1cc(C(N)=O)ccn1)C2 (configuration not stated),5.83%
6,CN(Cc1nncn1C)C(=O)c1cc(COc2ccccc2F)[nH]n1,2.14%
7,Cc1cccc(C(=O)N2CCSCC2)c1NC(=O)c1ccsc1,3.85%
8,CCc1cc(NCCCC2CCOC2)n2nccc2n1 (configuration not stated),5.04%
9,CCCS(=O)(=O)N1CCOC2(CCCN(c3ccccn3)C2)C1 (configuration not stated),4.23%
10,Cn1cc(CN2CCc3onc(C(=O)N4CCCC4)c3C2)cn1,-12.2%
11,CCOCC1CN(C(=O)c2cnoc2C)Cc2cnn(C)c21 (configuration not stated),0.384%
12,CCCNC(=O)Cn1c(C)nn(C(C)(C)C)c1=O,4.62%
13,Cc1cc(C(=O)NS(=O)(=O)Cc2ccon2)c(C)o1,4.42%
14,O=C1CCCC2=C1C(c1ccco1)C1C(=O)NN=C1N2 (configuration not stated),2.1%
15,CC(C)CCN1CCC2(CC1)NCc1ccccc1NC2=O,3.46%
16,CS(=O)(=O)c1ccc(NCc2ccc(F)cc2)cn1,8.08%
17,Cc1nccn1-c1cccc(C2CCCN(C3CCCCC3)C2)n1 (configuration not stated),-2.65%
18,c1cc(CN2C[C@@H]3OCCN(CCN4CCCC4)[C@@H]3C2)co1,6.13%
19,CC(C)NC(=O)CN(C)C1CCN(c2ccc(C#N)cn2)CC1,-16.1%
20,Cc1cc2cc(C(=O)N3C[C@H](O)[C@]4(CCCO4)C3)ccc2o1,-10.9%
21,COC(=O)N1CCN(C(=O)c2ccc(C)c(N3CCNC3=O)c2)CC1,3.76%
22,O=C(NCCCO)c1cnc(-c2ccccc2)nc1O,-7.11%
23,Cc1nc(NCCc2noc(C3CCCO3)n2)c2sccc2n1 (configuration not stated),53.6%

row,SMILES,cytotoxicity at 10 µM
1,O=C(c1ccc2sccc2c1)N1CCC(C(=O)O)(n2cccn2)CC1,-2.77%
2,COc1cccc(OCC2CCCN(C(=O)c3ncc(F)cc3F)C2)c1 (configuration not stated),6.35%
3,CN1CCN(C(=O)NC2CCCC2)Cc2cccnc21,-0.123%
4,CCN(Cc1ccncc1)Cc1c[nH]nc1-c1ccc(F)cc1,-5.83%
5,Cc1ccc(CN2C[C@H](N(C)Cc3cncnc3)[C@H]3OCCC[C@H]32)o1,-149%
6,CC(C)Oc1ccc(CN)c(C(F)(F)F)c1,0.71%
7,CCN1C[C@@H]2CN(C(=O)c3ccsc3)C[C@@H]2C1=O,-6.57%
8,Cc1nn(-c2ccccc2Cl)c(C)c1CCC(=O)NCCS(C)(=O)=O,2.78%
9,COC(=O)c1ccc(C(=O)N2CCCC(Nc3ccc(F)cc3)C2)cc1 (configuration not stated),1.34%
10,Cc1cnn(C2CCCN(C(=O)CCCOc3cccc(F)c3)C2)c1 (configuration not stated),6.71%
11,Cc1ccc(F)c(CNc2ccn(CCC(N)=O)n2)c1,-4.75%
12,CC(C)(C(=O)NCCCc1nc2ccccc2[nH]1)n1cc(Cl)cn1,4.05%
13,CCc1nccn1CC1CCCN1S(=O)(=O)N1CCCOCC1 (configuration not stated),-11.5%
14,Cc1cccc(Cn2cc(C)c(N)n2)c1,-4.14%
15,Cc1ccsc1CN(CCCC(F)(F)F)Cc1ccccn1,0.107%
16,CCOc1ccccc1C(CC(=O)Nc1ccncc1)NC(C)=O (configuration not stated),-12.6%
17,CC(O)CNCc1ccccc1C(F)(F)F (configuration not stated),-3.3%
18,O=C(Nc1ccc2c(c1)OCO2)N1CCCC1c1ccco1 (configuration not stated),-2.11%
19,O=C1CNc2ncnc(NCc3cccs3)c2N1,2.99%
20,Cc1ccc(-c2nc(CN3CCN(CCO)CC3)co2)cc1,-23.7%
